According to publication PMC6777294 (ACS Omega, 2019):
Where two headings read alike, the source gives them in different places.

Assays:
rat MAO enzyme = details: cited from earlier work
hMAO-A [1] = biological target: T1, hMAO-A (Homo sapiens, UniProt P21397); experiment: biochemical; details: Table 2; for IC50: IC50 (μM) hMAO-A (n = 3), log dose inhibition curve, mean ± SD of triplicate; for SI (selective index): ratio of hMAO-B IC50/hMAO-A IC50
T1 sequence (P21397 1-527): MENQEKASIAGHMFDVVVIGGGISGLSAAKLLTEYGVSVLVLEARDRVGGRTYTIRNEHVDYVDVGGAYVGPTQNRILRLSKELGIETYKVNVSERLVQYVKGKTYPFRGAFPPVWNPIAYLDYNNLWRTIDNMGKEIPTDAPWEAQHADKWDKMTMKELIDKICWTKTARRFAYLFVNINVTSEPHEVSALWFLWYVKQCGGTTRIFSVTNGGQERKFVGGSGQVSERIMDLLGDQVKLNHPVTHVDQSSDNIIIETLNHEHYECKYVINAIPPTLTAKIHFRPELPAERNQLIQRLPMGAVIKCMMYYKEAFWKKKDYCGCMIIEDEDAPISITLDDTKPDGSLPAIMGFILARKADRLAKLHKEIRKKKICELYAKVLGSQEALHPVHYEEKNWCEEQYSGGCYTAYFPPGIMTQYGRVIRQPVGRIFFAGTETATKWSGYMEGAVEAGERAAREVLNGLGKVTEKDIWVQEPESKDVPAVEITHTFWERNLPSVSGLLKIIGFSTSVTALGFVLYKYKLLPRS

hMAO-B [2] = biological target: T2, hMAO-B (Homo sapiens, UniProt P27338); experiment: In vitro human MAO inhibitory assay; format: biochemical
T2 sequence (P27338 1-520): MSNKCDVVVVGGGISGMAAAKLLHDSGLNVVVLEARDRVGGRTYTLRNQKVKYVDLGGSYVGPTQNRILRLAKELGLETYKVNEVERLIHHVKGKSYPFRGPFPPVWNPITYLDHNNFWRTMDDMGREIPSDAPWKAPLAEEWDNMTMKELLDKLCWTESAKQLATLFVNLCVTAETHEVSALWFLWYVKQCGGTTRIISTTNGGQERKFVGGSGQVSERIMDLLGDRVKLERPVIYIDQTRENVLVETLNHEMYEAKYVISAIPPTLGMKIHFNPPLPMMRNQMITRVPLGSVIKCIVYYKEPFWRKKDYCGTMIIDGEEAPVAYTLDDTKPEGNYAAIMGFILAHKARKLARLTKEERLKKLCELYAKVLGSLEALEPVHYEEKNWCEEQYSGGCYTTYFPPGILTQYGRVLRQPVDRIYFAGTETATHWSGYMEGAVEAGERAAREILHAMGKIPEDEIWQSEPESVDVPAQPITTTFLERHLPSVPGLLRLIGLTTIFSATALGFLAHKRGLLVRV

hMAO-A [3] = biological target: T1, hMAO-A; experiment: Enzyme kinetics of hMAO-A inhibition; format: biochemical; details: for inhibition type: hMAO-A, determined by Lineweaver–Burk plot
Method in brief: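 hMAO-A activity was measured with the chemiluminescent MAO-Glo kit assay. Reactions ran at three MAO substrate concentrations (320, 160 and 80 μM), with or without test compound. Michaelis–Menten and Lineweaver–Burk plots gave Km, Vmax and inhibition mode. Ki came from secondary plots: Kic for inhibitor binding free enzyme, Kiu for binding the enzyme–substrate complex.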

mouse liver MAO enzyme = details: cited from earlier work
hMAO-B [4] = biological target: T2, hMAO-B; experiment: Enzyme kinetics of hMAO-B inhibition; format: biochemical
Method in brief: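 For hMAO-B, chemiluminescent MAO-Glo kit reactions were set up at three MAO substrate levels (32, 16 and 8 μM), with or without test compound. Inhibition mode, Km and Vmax were read from Michaelis–Menten and Lineweaver–Burk plots. Secondary plots gave Ki: Kic for inhibitor binding free enzyme, Kiu for binding the enzyme–substrate complex.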

hMAO-A [5] = biological target: T1, hMAO-A; details: data reproduced from recent publication ref 32; cited from earlier work

Structure (SMILES) | IC50 (hMAO-A [1]) | IC50 (hMAO-B [2]) | activity against rat MAO enzyme (rat MAO enzyme) | further results
O=C1c2cccc(O)c2C(=O)c2c(O)cccc21 [1,8-dihydroxyanthraquinone] |  |  | inactive | 
Cc1cc(O)c2c(c1)C(=O)c1cccc(O)c1C2=O [Compound 1, chrysophanol] | > 400 µM | > 400 µM | inactive | 
COc1c(O)c(C)cc2c1C(=O)c1c(O)cccc1C2=O [Compound 4, obtusifolin] | 31.8 ± 0.6 µM | > 400 µM |  | 
COc1c(O)cc2c(c1O)C(=O)c1c(cc(C)c(O)c1OC)C2=O [Compound 5, aurantio-obtusin] | 27.2 ± 0.85 µM | 174 ± 1.86 µM |  | SI (selective index) (hMAO-A [1]): 6.40
COc1cc2c(c(OC)c1OC)C(=O)c1c(cc(C)c(O)c1OC)C2=O [Compound 6, chryso-obtusin] | 328 ± 10.2 µM | > 400 µM |  | 
COc1cc(O)c2c(O)c3c(=O)cc(C)oc3cc2c1 [Compound 13, rubrofusarin] |  | 91.4 ± 1.31 µM |  | Kiu (binding constant of inhibitor with enzyme–substrate complex) (hMAO-A [5]): 4.22; inhibition type (hMAO-A [5]): mixed-type; SI (selective index) (hMAO-A [1]): 15.49
O=C(O)c1cc(O)c2c(c1)C(=O)c1cccc(O)c1C2=O [rhein] |  |  | inactive | 

Now from value to molecule, other results behind:

IC50 (hMAO-A [1]) | IC50 (hMAO-B [2]) | Structure (SMILES) | activity against rat MAO enzyme (rat MAO enzyme) | further results
> 400 µM | > 400 µM | COc1cc(O)c2c(c1)C(=O)c1cc(C)cc(O)c1C2=O [Compound 2, physcion] | inactive | 
2.47 ± 0.14 µM | > 400 µM | O=C1c2cccc(O)c2C(=O)c2c(O)cc(CO)cc21 [Compound 9, aloe-emodin] | inactive | Ki (hMAO-A [3]): 0.5 µM; inhibition type (hMAO-A [3]): competitive
23.3 ± 1.46 µM | 54.7 ± 0.74 µM | Cc1cc(O)c2c(c1)C(=O)c1cc(O)cc(O)c1C2=O [Compound 10, emodin] | inactive | IC50 (mouse liver MAO enzyme): 37 µM
0.17 ± 0.01 µM | 10.6 ± 0.28 µM | COc1cc(O)cc2c1C(=O)c1c(O)cc(C)cc1C2=O [Compound 12, questin] |  | Ki (hMAO-A [3]): 0.13 µM; inhibition type (hMAO-A [3]): competitive; Ki (hMAO-B [4]): 4.14 µM; inhibition type (hMAO-B [4]; hMAO-B, determined by Lineweaver–Burk plot): competitive
